Measurements reported in ChEMBL document CHEMBL4689842, “EUbOPEN Chemogenomics Library wave 1” (2021).

Key:
[1] = test system: U2OS; assay: Multiplex assay against U2OS; type: toxicity, cell-based; conditions: human
In short: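 With compound added, live cells were imaged on a CQ1 microscope at 37°C and 5% CO2; staining with Hoechst33342, BioTracker Green Microtubule Cytoskeleton Dye, MitoTracker Red and Annexin V Alexa Fluor 680 had been done at seeding. The CellPathfinder machine-learning gating scheme split cells into Hoechst high-intensity objects or normal cells, normal cells into healthy, pyknosed or fragmented nuclei, and pyknosed cells into mitotic or apoptotic. The tubulin, mitochondrial-mass and membrane-permeability phenotypes are per cents of healthy-nucleus cells.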

[2] = test system: Fibroblast; assay: Incucyte cell viability with human fibroblast; type: toxicity, cell-based; conditions: 10 µM, compound concentration 10 uM; also: filed as whole numbers so only -1 and 0 and 1 occur
[3] = 12 h, 1 µM, compound concentration 1 uM, replicate 1
[4] = 12 h, 1 µM, compound concentration 1 uM, replicate 2
[5] = 12 h, 10 µM, compound concentration 10 uM, replicate 1
[6] = 12 h, 10 µM, compound concentration 10 uM, replicate 2
[7] = 24 h, 1 µM, compound concentration 1 uM, replicate 1
[8] = 24 h, 1 µM, compound concentration 1 uM, replicate 2
[9] = 24 h, 10 µM, compound concentration 10 uM, replicate 1
[10] = 24 h, 10 µM, compound concentration 10 uM, replicate 2
[11] = 48 h, 1 µM, compound concentration 1 uM, replicate 1
[12] = 48 h, 1 µM, compound concentration 1 uM, replicate 2
[13] = 48 h, 10 µM, compound concentration 10 uM, replicate 1
[14] = 48 h, 10 µM, compound concentration 10 uM, replicate 2
[15] = 0 h, replicate number 1, timepoint 0 hours
[16] = 24 h, replicate number 1, timepoint 24 hours

Cc1ccc(S(=O)(=O)NC2c3ccccc3Oc3ccccc32)cc1
Population Apoptotic (%) [1, 3]: 47% | Population Fragmented Nuclei (%) [1, 3]: 11% | Population Healthy Nuclei (%) [1, 3]: 77% | Population Hoechst High Intensity Objects (%) [1, 3]: 5% | Population Membrane Permeable-Phenotype (%) [1, 3]: 6% | Population Mitochondria Different-Phenotype (%) [1, 3]: 5% | Population Mitotic Cells (%) [1, 3]: 52% | Population Normal (%) [1, 3]: 94% | Population Pyknosed Nuclei (%) [1, 3]: 10% | Population Tubulin-Different-Phenotype (%) [1, 3]: 5% | Total Cell Count [1, 3]: 216 | Population Apoptotic (%) [1, 4]: 0% | Population Fragmented Nuclei (%) [1, 4]: 10% | Population Healthy Nuclei (%) [1, 4]: 76% | Population Hoechst High Intensity Objects (%) [1, 4]: 4% | Population Membrane Permeable-Phenotype (%) [1, 4]: 0% | Population Mitochondria Different-Phenotype (%) [1, 4]: 16% | Population Mitotic Cells (%) [1, 4]: 100% | Population Normal (%) [1, 4]: 95% | Population Pyknosed Nuclei (%) [1, 4]: 12% | Population Tubulin-Different-Phenotype (%) [1, 4]: 2% | Total Cell Count [1, 4]: 49 | Population Apoptotic (%) [1, 5]: 71% | Population Fragmented Nuclei (%) [1, 5]: 84% | Population Healthy Nuclei (%) [1, 5]: 12% | Population Hoechst High Intensity Objects (%) [1, 5]: 7% | Population Membrane Permeable-Phenotype (%) [1, 5]: 71% | Population Mitochondria Different-Phenotype (%) [1, 5]: 28% | Population Mitotic Cells (%) [1, 5]: 28% | Population Normal (%) [1, 5]: 92% | Population Pyknosed Nuclei (%) [1, 5]: 2% | Population Tubulin-Different-Phenotype (%) [1, 5]: 68% | Total Cell Count [1, 5]: 507 | Population Apoptotic (%) [1, 6]: 95% | Population Fragmented Nuclei (%) [1, 6]: 42% | Population Healthy Nuclei (%) [1, 6]: 34% | Population Hoechst High Intensity Objects (%) [1, 6]: 6% | Population Membrane Permeable-Phenotype (%) [1, 6]: 44% | Population Mitochondria Different-Phenotype (%) [1, 6]: 0% | Population Mitotic Cells (%) [1, 6]: 4% | Population Normal (%) [1, 6]: 93% | Population Pyknosed Nuclei (%) [1, 6]: 23% | Population Tubulin-Different-Phenotype (%) [1, 6]: 50% | Total Cell Count [1, 6]: 106 | Population Apoptotic (%) [1, 7]: 59% | Population Fragmented Nuclei (%) [1, 7]: 57% | Population Healthy Nuclei (%) [1, 7]: 25% | Population Hoechst High Intensity Objects (%) [1, 7]: 0% | Population Membrane Permeable-Phenotype (%) [1, 7]: 11% | Population Mitochondria Different-Phenotype (%) [1, 7]: 17% | Population Mitotic Cells (%) [1, 7]: 40% | Population Normal (%) [1, 7]: 100% | Population Pyknosed Nuclei (%) [1, 7]: 16% | Population Tubulin-Different-Phenotype (%) [1, 7]: 5% | Total Cell Count [1, 7]: 132 | Population Apoptotic (%) [1, 8]: 25% | Population Fragmented Nuclei (%) [1, 8]: 5% | Population Healthy Nuclei (%) [1, 8]: 88% | Population Hoechst High Intensity Objects (%) [1, 8]: 7% | Population Membrane Permeable-Phenotype (%) [1, 8]: 7% | Population Mitochondria Different-Phenotype (%) [1, 8]: 15% | Population Mitotic Cells (%) [1, 8]: 75% | Population Normal (%) [1, 8]: 92% | Population Pyknosed Nuclei (%) [1, 8]: 6% | Population Tubulin-Different-Phenotype (%) [1, 8]: 13% | Total Cell Count [1, 8]: 65 | Population Apoptotic (%) [1, 9]: 71% | Population Fragmented Nuclei (%) [1, 9]: 69% | Population Healthy Nuclei (%) [1, 9]: 27% | Population Hoechst High Intensity Objects (%) [1, 9]: 6% | Population Membrane Permeable-Phenotype (%) [1, 9]: 34% | Population Mitochondria Different-Phenotype (%) [1, 9]: 18% | Population Mitotic Cells (%) [1, 9]: 28% | Population Normal (%) [1, 9]: 93% | Population Pyknosed Nuclei (%) [1, 9]: 2% | Population Tubulin-Different-Phenotype (%) [1, 9]: 19% | Total Cell Count [1, 9]: 321 | Population Apoptotic (%) [1, 10]: 100% | Population Fragmented Nuclei (%) [1, 10]: 10% | Population Healthy Nuclei (%) [1, 10]: 68% | Population Hoechst High Intensity Objects (%) [1, 10]: 4% | Population Membrane Permeable-Phenotype (%) [1, 10]: 20% | Population Mitochondria Different-Phenotype (%) [1, 10]: 14% | Population Mitotic Cells (%) [1, 10]: 0% | Population Normal (%) [1, 10]: 95% | Population Pyknosed Nuclei (%) [1, 10]: 21% | Population Tubulin-Different-Phenotype (%) [1, 10]: 43% | Total Cell Count [1, 10]: 84 | Population Apoptotic (%) [1, 11]: 50% | Population Fragmented Nuclei (%) [1, 11]: 8% | Population Healthy Nuclei (%) [1, 11]: 85% | Population Membrane Permeable-Phenotype (%) [1, 11]: 0% | Population Mitochondria Different-Phenotype (%) [1, 11]: 7% | Population Mitotic Cells (%) [1, 11]: 50% | Population Pyknosed Nuclei (%) [1, 11]: 6% | Population Tubulin-Different-Phenotype (%) [1, 11]: 3% | Total Cell Count [1, 11]: 429 | Population Apoptotic (%) [1, 12]: 25% | Population Fragmented Nuclei (%) [1, 12]: 5% | Population Healthy Nuclei (%) [1, 12]: 90% | Population Hoechst High Intensity Objects (%) [1, 12]: 2% | Population Membrane Permeable-Phenotype (%) [1, 12]: 10% | Population Mitochondria Different-Phenotype (%) [1, 12]: 18% | Population Mitotic Cells (%) [1, 12]: 75% | Population Normal (%) [1, 12]: 97% | Population Pyknosed Nuclei (%) [1, 12]: 4% | Population Tubulin-Different-Phenotype (%) [1, 12]: 10% | Total Cell Count [1, 12]: 93 | Population Apoptotic (%) [1, 13]: 44% | Population Fragmented Nuclei (%) [1, 13]: 11% | Population Healthy Nuclei (%) [1, 13]: 82% | Population Hoechst High Intensity Objects (%) [1, 13]: 3% | Population Membrane Permeable-Phenotype (%) [1, 13]: 3% | Population Mitochondria Different-Phenotype (%) [1, 13]: 12% | Population Mitotic Cells (%) [1, 13]: 55% | Population Normal (%) [1, 13]: 96% | Population Pyknosed Nuclei (%) [1, 13]: 6% | Population Tubulin-Different-Phenotype (%) [1, 13]: 12% | Total Cell Count [1, 13]: 155 | Population Apoptotic (%) [1, 14]: 75% | Population Fragmented Nuclei (%) [1, 14]: 7% | Population Healthy Nuclei (%) [1, 14]: 84% | Population Hoechst High Intensity Objects (%) [1, 14]: 4% | Population Membrane Permeable-Phenotype (%) [1, 14]: 17% | Population Mitochondria Different-Phenotype (%) [1, 14]: 14% | Population Mitotic Cells (%) [1, 14]: 25% | Population Normal (%) [1, 14]: 95% | Population Pyknosed Nuclei (%) [1, 14]: 7% | Population Tubulin-Different-Phenotype (%) [1, 14]: 37% | Total Cell Count [1, 14]: 109 | Growth Rate [2, 15]: 0 | Growth Rate [2, 16]: 1

CC[C@@H]1C(=O)N(C)c2cnc(Nc3ccc(C(=O)NC4CCN(C)CC4)cc3OC)nc2N1C1CCCC1 [BI-2536]
Population Apoptotic (%) [1, 3]: 100% | Population Fragmented Nuclei (%) [1, 3]: 16% | Population Healthy Nuclei (%) [1, 3]: 80% | Population Hoechst High Intensity Objects (%) [1, 3]: 1% | Population Membrane Permeable-Phenotype (%) [1, 3]: 40% | Population Mitochondria Different-Phenotype (%) [1, 3]: 16% | Population Mitotic Cells (%) [1, 3]: 0% | Population Normal (%) [1, 3]: 98% | Population Pyknosed Nuclei (%) [1, 3]: 3% | Population Tubulin-Different-Phenotype (%) [1, 3]: 35% | Total Cell Count [1, 3]: 142 | Population Apoptotic (%) [1, 4]: 70% | Population Fragmented Nuclei (%) [1, 4]: 10% | Population Healthy Nuclei (%) [1, 4]: 79% | Population Hoechst High Intensity Objects (%) [1, 4]: 8% | Population Membrane Permeable-Phenotype (%) [1, 4]: 33% | Population Mitochondria Different-Phenotype (%) [1, 4]: 24% | Population Mitotic Cells (%) [1, 4]: 30% | Population Normal (%) [1, 4]: 91% | Population Pyknosed Nuclei (%) [1, 4]: 10% | Population Tubulin-Different-Phenotype (%) [1, 4]: 34% | Total Cell Count [1, 4]: 107 | Population Apoptotic (%) [1, 5]: 76% | Population Fragmented Nuclei (%) [1, 5]: 15% | Population Healthy Nuclei (%) [1, 5]: 76% | Population Hoechst High Intensity Objects (%) [1, 5]: 2% | Population Membrane Permeable-Phenotype (%) [1, 5]: 41% | Population Mitochondria Different-Phenotype (%) [1, 5]: 72% | Population Mitotic Cells (%) [1, 5]: 23% | Population Normal (%) [1, 5]: 97% | Population Pyknosed Nuclei (%) [1, 5]: 8% | Population Tubulin-Different-Phenotype (%) [1, 5]: 99% | Total Cell Count [1, 5]: 160 | Population Apoptotic (%) [1, 6]: 81% | Population Fragmented Nuclei (%) [1, 6]: 23% | Population Healthy Nuclei (%) [1, 6]: 67% | Population Hoechst High Intensity Objects (%) [1, 6]: 8% | Population Membrane Permeable-Phenotype (%) [1, 6]: 51% | Population Mitochondria Different-Phenotype (%) [1, 6]: 94% | Population Mitotic Cells (%) [1, 6]: 18% | Population Normal (%) [1, 6]: 91% | Population Pyknosed Nuclei (%) [1, 6]: 9% | Population Tubulin-Different-Phenotype (%) [1, 6]: 100% | Total Cell Count [1, 6]: 123 | Population Apoptotic (%) [1, 7]: 46% | Population Fragmented Nuclei (%) [1, 7]: 17% | Population Healthy Nuclei (%) [1, 7]: 73% | Population Hoechst High Intensity Objects (%) [1, 7]: 2% | Population Membrane Permeable-Phenotype (%) [1, 7]: 20% | Population Mitochondria Different-Phenotype (%) [1, 7]: 29% | Population Mitotic Cells (%) [1, 7]: 53% | Population Normal (%) [1, 7]: 97% | Population Pyknosed Nuclei (%) [1, 7]: 9% | Population Tubulin-Different-Phenotype (%) [1, 7]: 17% | Total Cell Count [1, 7]: 145 | Population Apoptotic (%) [1, 8]: 55% | Population Fragmented Nuclei (%) [1, 8]: 21% | Population Healthy Nuclei (%) [1, 8]: 69% | Population Hoechst High Intensity Objects (%) [1, 8]: 12% | Population Membrane Permeable-Phenotype (%) [1, 8]: 15% | Population Mitochondria Different-Phenotype (%) [1, 8]: 35% | Population Mitotic Cells (%) [1, 8]: 44% | Population Normal (%) [1, 8]: 87% | Population Pyknosed Nuclei (%) [1, 8]: 8% | Population Tubulin-Different-Phenotype (%) [1, 8]: 10% | Total Cell Count [1, 8]: 115 | Population Apoptotic (%) [1, 9]: 93% | Population Fragmented Nuclei (%) [1, 9]: 18% | Population Healthy Nuclei (%) [1, 9]: 72% | Population Hoechst High Intensity Objects (%) [1, 9]: 5% | Population Membrane Permeable-Phenotype (%) [1, 9]: 61% | Population Mitochondria Different-Phenotype (%) [1, 9]: 99% | Population Mitotic Cells (%) [1, 9]: 6% | Population Normal (%) [1, 9]: 94% | Population Pyknosed Nuclei (%) [1, 9]: 9% | Population Tubulin-Different-Phenotype (%) [1, 9]: 99% | Total Cell Count [1, 9]: 180 | Population Apoptotic (%) [1, 10]: 88% | Population Fragmented Nuclei (%) [1, 10]: 22% | Population Healthy Nuclei (%) [1, 10]: 70% | Population Hoechst High Intensity Objects (%) [1, 10]: 10% | Population Membrane Permeable-Phenotype (%) [1, 10]: 84% | Population Mitochondria Different-Phenotype (%) [1, 10]: 100% | Population Mitotic Cells (%) [1, 10]: 11% | Population Normal (%) [1, 10]: 89% | Population Pyknosed Nuclei (%) [1, 10]: 7% | Population Tubulin-Different-Phenotype (%) [1, 10]: 100% | Total Cell Count [1, 10]: 135 | Growth Rate [2, 15]: 0 | Growth Rate ([2]; 12 h, replicate number 1, timepoint 12 hours): 1 | Growth Rate ([2]; 18 h, replicate number 1, timepoint 18 hours): 0 | Growth Rate ([2]; 18 h, replicate number 2, timepoint 18 hours): 1 | Growth Rate [2, 16]: 0
